Measurements taken from ChEMBL document CHEMBL2424641, “Synthesis and evaluation of novel radioligands for positron emission tomography imaging of the orexin-2 receptor” (J Med Chem, 2013).
The source made the active and inactive calls. The calls are words filed in the database; no cut-off is given here.

Legend:
Cerebellum = assay: Drug uptake in P-gp-knockout rat cerebellum at 78.7 to 189.8 MBq, iv after 90 mins by PET analysis in presence of 10 mg/kg, po unlabeled compound; assay type: ADME, organism-based; parameters: dose 10 mg/kg, route oral; details: in vivo, 1.5 h
In short: (§1)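 Male Mdr1a-knockout rats (410−500 g) under 1.5% isoflurane at 37 °C; [11C] tracer 78.7−189.8 MBq by tail vein. 90 min list-mode microPET scan with filtered back-projection; ROIs drawn on MRI template; decay-corrected %ID/mL, n = 3. Blocking: unlabeled compound 10 mg/kg po in 5% DMSO/10% cremophor in 10 mM HCl, given 1 h before tracer.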

Thalamus = assay: Drug uptake in P-gp-knockout rat thalamus at 78.7 to 189.8 MBq, iv after 90 mins by PET analysis; assay type: ADME, organism-based; details: in vivo, 1.5 h; in short: as §1
Hippocampus = assay: Drug uptake in P-gp-knockout rat hippocampus at 78.7 to 189.8 MBq, iv after 90 mins by PET analysis; assay type: ADME, organism-based; details: in vivo, 1.5 h; in short: as §1
[1] = Drug uptake in P-gp-knockout rat neocortex at 78.7 to 189.8 MBq, iv after 90 mins by PET analysis; assay type: ADME, organism-based; details: in vivo, 1.5 h; in short: as §1
[2] = Octanol-phosphate buffer partition coefficient, log D of the compound at pH 7.4 by Shake flask method; assay type: physicochemical
In short: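 [11C]-labelled compound (about 200 000 cpm) in n-octanol and 0.1 M PBS pH 7.4, vortexed 3 min at rt and centrifuged; weighed aliquots of each phase γ-counted, with the organic layer repartitioned until stable. log D = log(cpm/g octanol ÷ cpm/g PBS); triplicate.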

[3] = biological target: T1, Orexin receptor type 2 (Rattus norvegicus) (UniProt P56719); assay: Binding affinity to OX2 receptor in rat brain neocortex layer 6 at 3.6 nM by autoradiography in presence of EMPA; assay type: tissue-based; details: tested as the 11C-labelled form
T1 sequence (whole entry): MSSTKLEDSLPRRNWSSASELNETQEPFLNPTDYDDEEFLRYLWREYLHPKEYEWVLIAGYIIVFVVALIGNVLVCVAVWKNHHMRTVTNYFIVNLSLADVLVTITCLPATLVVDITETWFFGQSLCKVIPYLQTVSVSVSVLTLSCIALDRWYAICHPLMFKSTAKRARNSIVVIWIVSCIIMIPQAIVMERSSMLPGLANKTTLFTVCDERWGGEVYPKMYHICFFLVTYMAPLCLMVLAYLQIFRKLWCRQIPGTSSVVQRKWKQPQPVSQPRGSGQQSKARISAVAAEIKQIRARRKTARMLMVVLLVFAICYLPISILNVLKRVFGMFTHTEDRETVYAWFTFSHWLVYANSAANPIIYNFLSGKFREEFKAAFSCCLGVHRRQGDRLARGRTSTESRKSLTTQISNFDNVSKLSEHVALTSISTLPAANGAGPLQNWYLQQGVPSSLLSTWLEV

[4] = biological target: T1, Orexin receptor type 2 (Rattus norvegicus); assay: Binding affinity to OX2 receptor in coronal rat hypothalamus at 2.5 nM by autoradiography; details: tested as the 11C-labelled form
In short: (§2)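 Rat brain sections (20 μm) preincubated 20 min at rt in 25 mM HEPES pH 7.4 with 5 mM MgCl2 and 1 mM CaCl2, then incubated 60 min at rt with 11C radioligand; nonspecific binding with 10 μM unlabeled compound. Sections washed three times in cold water, dried, exposed to imaging plate 1 h alongside calibrated radioactive standards.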

[5] = Ratio of flux ratio in pig LLC cells expressing MDR1 to flux ratio on pig LLC-PK1 cells; assay type: ADME, cell-based, Sus scrofa
In short: (§3)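 LLC-PK1 and LLC-MDR1 monolayers, 5 days post-seeding, preincubated 2 h at 37 °C in HBSS/10 mM HEPES. Compound added apically or basally, 2 h at 37 °C; opposite side assayed by LC-MS. Papp = Q/t/C0/A; FR = Papp(b→a)/Papp(a→b); corrected FR = FR(LLC-MDR1)/FR(LLC-PK1).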

LLC-PK1 = assay: Flux ratio of permeability from apical to basolateral to basolateral to apical side in pig LLC-PK1 cells after 2 hrs; assay type: ADME, cell-based, Sus scrofa; details: llc-pk1, 2 h; in short: as §3
[6] = biological target: Melatonin receptor type 1A (Homo sapiens) (UniProt P48039); assay: Antagonist activity at melatonin MT1A receptor (unknown origin) expressed in HEK 293 cells coexpressing Gqi5 chimeric G-protein after 1 hr by fluorescence-based analysis; assay type: cell-based
In short: (§4)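 HEK293 cells stably expressing target GPCR with Gqi5 chimeric G-protein, seeded on collagen I plates and cultured overnight; calcium dye loaded 1 h at 37 °C. Compound at final 3, 10, 30 μM preincubated 1 h at rt, then reference agonist added at EC20 or EC80; Ca2+ fluorescence read in real time.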

[7] = biological target: Cannabinoid receptor 1 (Homo sapiens) (UniProt P21554); assay: Antagonist activity at cannabinoid CB1 receptor (unknown origin) expressed in HEK 293 cells coexpressing Gqi5 chimeric G-protein after 1 hr by fluorescence-based analysis; assay type: cell-based; in short: as §4
[8] = biological target: T1, Orexin receptor type 2 (Rattus norvegicus); assay: Binding affinity to OX2 receptor in rat brain neocortex layer 6 at 3.6 nM by autoradiography in presence of suvorexant; assay type: tissue-based; details: tested as the 11C-labelled form
[9] = biological target: T1, Orexin receptor type 2 (Rattus norvegicus); assay: Binding affinity to OX2 receptor in coronal rat brain neocortex layer 6 at 2.5 nM by autoradiography; assay type: tissue-based; details: tested as the 11C-labelled form; in short: as §2
[10] = Flux ratio of permeability from apical to basolateral to basolateral to apical side in pig LLC cells expressing MDR1 after 2 hrs; assay type: ADME, cell-based, Sus scrofa; in short: as §3
Orexin receptor type 2 = biological target: T2, Orexin receptor type 2 (Homo sapiens, UniProt O43614); assay: Displacement of [125I]-orexin-A from human OX2 receptor expressed in CHO cells after 30 mins by liquid scintillation counting analysis; assay type: cell-based
T2 sequence (O43614 whole entry): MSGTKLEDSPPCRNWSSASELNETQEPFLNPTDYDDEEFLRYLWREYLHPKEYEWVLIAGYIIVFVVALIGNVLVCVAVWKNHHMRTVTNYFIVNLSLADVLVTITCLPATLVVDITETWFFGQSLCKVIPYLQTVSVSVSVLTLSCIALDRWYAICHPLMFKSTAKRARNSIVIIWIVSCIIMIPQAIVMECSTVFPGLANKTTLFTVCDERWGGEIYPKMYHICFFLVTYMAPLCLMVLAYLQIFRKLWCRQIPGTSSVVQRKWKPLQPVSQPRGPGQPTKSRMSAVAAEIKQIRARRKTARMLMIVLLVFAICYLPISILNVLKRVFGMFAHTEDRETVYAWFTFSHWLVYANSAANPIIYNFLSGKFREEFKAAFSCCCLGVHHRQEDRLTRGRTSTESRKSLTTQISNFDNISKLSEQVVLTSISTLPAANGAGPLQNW
In short: (§5)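 CHO membranes expressing human OX1R or OX2R (5 μg protein) incubated 30 min at rt with compound and [125I]-orexin A (2 nM stock) in HEPES buffer pH 7.5 with MgCl2, CaCl2, BSA. Nonspecific binding with 10 μM orexin A. Wells washed with HEPES/525 mM NaCl and DPM counted. % inhibition from test, control and nonspecific counts; mean of three wells.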

[11] = biological target: T3, Orexin/Hypocretin receptor type 1 (Homo sapiens, UniProt O43613); assay: Displacement of [125I]-orexin-A from human OX1 receptor expressed in CHO cells after 30 mins by liquid scintillation counting analysis; assay type: cell-based; in short: as §5
T3 sequence (O43613 whole entry): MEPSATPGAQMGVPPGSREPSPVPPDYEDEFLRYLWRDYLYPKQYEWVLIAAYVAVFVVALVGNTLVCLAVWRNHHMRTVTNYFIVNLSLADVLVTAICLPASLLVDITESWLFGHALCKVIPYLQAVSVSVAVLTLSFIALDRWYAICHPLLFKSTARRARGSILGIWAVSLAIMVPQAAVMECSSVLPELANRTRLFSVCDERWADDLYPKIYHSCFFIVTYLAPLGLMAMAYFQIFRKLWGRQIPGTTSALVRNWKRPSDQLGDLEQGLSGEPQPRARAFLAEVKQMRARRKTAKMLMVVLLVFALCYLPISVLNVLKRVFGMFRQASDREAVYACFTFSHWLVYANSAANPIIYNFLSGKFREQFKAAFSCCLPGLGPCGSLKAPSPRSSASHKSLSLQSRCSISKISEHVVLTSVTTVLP

[12] = biological target: T1, Orexin receptor type 2 (Rattus norvegicus); assay: Binding affinity to OX2 receptor in coronal rat neocortex layer 6 at 2 nM by autoradiography; details: tested as the 11C-labelled form; in short: as §2
[13] = HEK293, tested as the 11C-labelled form

Melatonin receptor type 1A (Homo sapiens), sequence (P48039 whole entry): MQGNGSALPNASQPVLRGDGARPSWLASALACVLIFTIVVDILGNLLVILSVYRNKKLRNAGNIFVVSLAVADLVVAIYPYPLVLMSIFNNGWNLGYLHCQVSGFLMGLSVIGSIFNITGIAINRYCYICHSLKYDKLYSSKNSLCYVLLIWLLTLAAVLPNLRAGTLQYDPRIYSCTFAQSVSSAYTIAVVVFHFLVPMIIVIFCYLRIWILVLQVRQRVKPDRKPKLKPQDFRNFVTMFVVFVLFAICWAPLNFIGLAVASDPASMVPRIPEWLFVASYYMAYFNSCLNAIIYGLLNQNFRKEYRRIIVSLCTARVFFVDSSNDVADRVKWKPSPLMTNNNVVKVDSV
Cannabinoid receptor 1 (Homo sapiens), sequence (P21554 whole entry): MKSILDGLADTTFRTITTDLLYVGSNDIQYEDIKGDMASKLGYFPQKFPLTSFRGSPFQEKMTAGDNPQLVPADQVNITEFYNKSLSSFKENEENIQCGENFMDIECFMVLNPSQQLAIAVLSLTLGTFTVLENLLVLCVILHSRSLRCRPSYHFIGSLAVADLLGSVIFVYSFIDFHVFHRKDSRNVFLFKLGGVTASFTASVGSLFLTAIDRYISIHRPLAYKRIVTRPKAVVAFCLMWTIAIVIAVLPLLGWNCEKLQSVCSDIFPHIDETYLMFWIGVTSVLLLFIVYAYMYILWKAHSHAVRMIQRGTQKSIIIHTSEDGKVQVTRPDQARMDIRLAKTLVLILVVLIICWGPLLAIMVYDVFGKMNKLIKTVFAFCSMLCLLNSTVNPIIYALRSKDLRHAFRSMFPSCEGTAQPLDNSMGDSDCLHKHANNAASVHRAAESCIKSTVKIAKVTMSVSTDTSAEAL

Row | SMILES | Drug uptake (Cerebellum) | Drug uptake (Thalamus) | Drug uptake (Hippocampus) | Drug uptake [1] | logD [2] | Activity [3] | Activity [4] | Ratio [5] | Ratio (LLC-PK1) | Activity ([6]; HEK293) | Activity [6, 13] | Activity ([7]; HEK293) | Activity [7, 13] | Activity [8] | Activity [9] | Ratio [10] | Ki (Orexin receptor type 2) [nM] | Ki [11] [nM] | Activity [12]
1 | Cc1ncc(OC[C@@]2(c3cccc(F)c3)C[C@H]2C(=O)Nc2cc(O[11CH3])c(F)cn2)c(C)n1 | Not Active | Active | Active | Active | 2.93 |  |  |  |  |  |  |  |  |  |  |  |  |  | 
2 | COCc1nc(C)ncc1OC[C@@]1(c2cccc(F)c2)C[C@H]1C(=O)Nc1ccc(F)cn1 | Active | Active | Active | Active | 2.97 | inactive | Active | 3.11 | 0.84 | Active | Active | Active | Active | inactive | Active | 2.61 | 1 | 1 | Active
